HTRA1 inhibitor: inhibitors of human serine peptidase HTRA1; Q92743; recombinant HTRA1, FP-rhodamine activity-based probe, fluorescence polarization; inhibition, % at 5.96 µM; actives 0.5% (n = 340,000); in the data active means inhibition above about 36%;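 further: 0% = enzyme with DMSO and 100% = wells lacking enzyme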
ABHD4 inh: inhibits mouse alpha/beta hydrolase domain 4; purified mABHD4, FP-Rh probe fluorescence polarization; Q8VD66; inhibition, % at 8.92 µM; AID 720543; actives 0.54% (n = 370,000);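 active means inhibition exceeding the mean over every tested compound plus 3 SD, cut at about 30% in these data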;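 further: 0% = plate median of compound wells and 100% = S159A mutant with DMSO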
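Assay system: mouse ABHD4 enzyme, wild type / Also added: fluorescent activity-based probe FP-Rh / Doses: single nominal dose of 8.92 µM, 0.89% DMSO final / Timing: 45 min compound pre-incubation plus 60 min probe step, 25 °C / Signal: FP readout, ex 525 nm / em 598 nm / Control set: S159A mutant/DMSO as 100%, compound-well median as 0%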
TCR CD3 inh: human TCR-CD3 binding inhibition | TAMRA-labeled TCR probe fluorescence, biochemical | actives 0.37% (n = 360,000) | inhibition, % at 9.4 µM | AID 651800; in the data active means inhibition above about 19%;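 further: recombinant mutant TCR 2C K166C tagged with TAMRA read by polarization; 0% = receptor in buffer alone and 100% = receptor with positive control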
SIAE primary: human SIAE inhibition, primary screen; SIAE FP-Rh probe binding, fluorescence polarization; inhibition, % at 9.66 µM; actives 0.69% (n = 370,000); AID 1053197;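 active means inhibition above a cutoff: mean of compounds within the control limits plus 3 SD of those, cut at about 17% in these data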;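 further: 0% = plate median of compound wells and 100% = probe without SIAE protein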
Target sequence (Q9HAT2 whole entry, looked up): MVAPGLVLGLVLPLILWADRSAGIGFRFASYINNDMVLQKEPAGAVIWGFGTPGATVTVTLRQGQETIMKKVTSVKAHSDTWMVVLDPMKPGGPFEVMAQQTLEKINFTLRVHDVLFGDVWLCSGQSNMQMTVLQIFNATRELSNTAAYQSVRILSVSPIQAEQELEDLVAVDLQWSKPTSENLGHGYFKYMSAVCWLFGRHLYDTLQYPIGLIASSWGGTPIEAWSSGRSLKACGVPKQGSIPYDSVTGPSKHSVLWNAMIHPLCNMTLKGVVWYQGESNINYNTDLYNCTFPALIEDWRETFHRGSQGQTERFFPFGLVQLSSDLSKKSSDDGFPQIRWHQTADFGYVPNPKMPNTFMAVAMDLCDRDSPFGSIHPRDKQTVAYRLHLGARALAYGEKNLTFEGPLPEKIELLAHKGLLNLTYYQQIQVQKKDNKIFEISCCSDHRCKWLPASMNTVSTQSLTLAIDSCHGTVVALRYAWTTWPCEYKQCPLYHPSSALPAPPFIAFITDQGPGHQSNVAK
ARNT TACC3 PPI: ARNT/TACC3 interaction disruption; Q9Y6A5; AlphaScreen His-ARNT PAS-B/GST-TACC3 binding, luminescence; TACC3 fragment carries E629A point mutation; inhibition, % at 9.99 µM; actives 0.66% (n = 390,000);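 active means mean inhibition of replicates at least 50% and at least half of replicates each reaching 50%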;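 further: 0% = complete ARNT plus TACC3 wells and 100% = ARNT alone without TACC3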
AlphaScreen ctr: interferes with AlphaScreen signal, flagging false ARNT-TACC3 hits | shares compounds with ARNT TACC3 PPI | AC50, µM (doses to about 68 µM), for inactives: at the top dose activity change, negative = signal decrease | AID 651705 | actives 50% (n = 1,200) | His-ARNT PASB-GST AlphaScreen artifact counter-screen, luminescence;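 active means every separate test run was called active for a drop in luminescence, with AC50 within twice the top valid dose, actives reach about 71 µM in these data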
The depositor's hits bear a star; x = no result shown; + = active, no number; [ ] = another dose, or the depositor's remark. Shown are actives, neighbours in structure and some others; about 1.8% of the full set was active somewhere.

SMILES | HTRA1 inhibitor | ABHD4 inh | TCR CD3 inh | SIAE primary | ARNT TACC3 PPI | AlphaScreen ctr
CCCOc1ccc(N2C(=O)CC(N(O)c3ccccc3)C2=O)cc1 (stereo unspecified) | 10 | 11 | 1 | 8 | -5 | x
C[C@@H]1CN([C@@H](C)CO)C(=O)c2cc(NS(=O)(=O)c3ccc(Cl)cc3)ccc2O[C@@H]1CN(C)S(=O)(=O)c1ccccc1 | x | x | x | x | -3 | x
Cc1c(C)n(-c2ccccc2)c2ncnc(NCCCN(C)C)c12 | 3 | 3 | -1 | 6 | -1 | x
COc1cccc(S(=O)(=O)Nc2ccc3c(c2)OC[C@@H](C)NC[C@H](C)[C@H](OC)CN(C)C3=O)c1 | x | x | x | x | -1 | x
C[C@@H]1CN([C@H](C)CO)C(=O)c2cc(-c3cccnc3)cnc2O[C@H]1CN(C)C(=O)Nc1ccc2c(c1)OCO2 | x | x | x | x | 0 | x
O=C(N[C@H]1CC[C@H](CCn2cc(-c3ccccn3)nn2)O[C@@H]1CO)c1cccnc1 | x | x | x | x | 83* | 33µM*
COc1cccc(-c2ccc3c(c2)[C@H]2[C@H](CCN2S(=O)(=O)c2ccccc2OC)[C@H](CO)N3)c1 | x | x | x | x | -6 | x
CC1=CC(C)(C)N(C(=O)C(C)N2C(=O)c3ccccc3C2=O)c2ccc(C)cc21 (stereo unspecified) | -4 | 1 | 4 | -2 | + | -22%
CCC(=O)Nc1ccc2c(c1)C(=O)N(C)C[C@H](OC)[C@@H](C)CN(C(=O)c1ccccn1)[C@@H](C)CO2 | x | x | x | x | -6 | x
CCOc1ccc2c(c1)C(N(CCN1CCOCC1)C(=O)Nc1ccccc1)CC(C)(C)O2 (stereo unspecified) | -8 | 6 | -4 | 5 | 58* | -8%
COc1ccccc1N(C)S(=O)(=O)c1ccc(C(=O)OCC(=O)N(C)c2ccccc2)cc1 | -1 | -2 | -5 | -5 | 3 | x
C/C(=N\NC(=O)C(c1ccccc1)c1ccccc1)c1ccc(O)cc1 | -2 | -10 | -2 | 2 | 60* | -15%
O=C(N[C@H]1CC[C@@H](CCn2cc(-c3ccccn3)nn2)O[C@@H]1CO)c1cccnc1 | x | x | x | x | 83* | 52µM*
COc1cccc(NC(=O)CN(C)C(=O)/C=C/c2cn(-c3ccccc3)nc2-c2ccc(OC)c(OC)c2)c1 | -109 | -85 | 16 | -81 | 1 | x
O=C(COC(=O)c1ccc([N+](=O)[O-])o1)NCc1ccccc1 | 20 | -7 | -9 | -3 | 20* | -8%
Cc1cccc(C(=O)Nc2nnc(-c3cccnc3)o2)c1 | 3 | -3 | 3 | -1 | 59* | -35%
CCO/C=C1/C(=O)N(Cc2ccccc2)C(=O)c2ccccc21 | -1 | 10 | -9 | -14 | 25* | 0%
O=c1cc(N/N=C/c2ccccc2)[nH]c(=O)[nH]1 | 3 | 3 | -7 | 3 | 20* | 1%
COc1cc(OC)c2c(-c3ccccc3)cc(=O)oc2c1C(CCN1CCCCC1)c1ccc(N(C)C)cc1 (stereo unspecified) | 6 | x | x | x | 44* | 12µM*
Cc1cc2c(cc1C)/C(=N/NC(=O)c1ccccn1)CCC2 | x | 2 | -9 | 3 | x | x
Cc1nc2ncccn2c1-c1csc(Nc2ccc(O)cc2)n1 | 9 | 13 | 6 | 10 | 68* | 22µM*
COc1cc(/C=N/Nc2nn3cnnc3c3ccccc23)ccc1O | 4 | 0 | -2 | -7 | 50* | -30%
COc1cc2[nH]c(=S)nc(NCc3cccs3)c2cc1OC | 7 | 1 | 0 | -6 | 15 | x
Cc1cc(=O)[nH]c(-n2[nH]c3c(c2=O)CCCC3)n1 | 3 | 4 | 0 | -1 | 58* | -17%
c1ccc(-c2nc3ccccc3[nH]2)nc1 | 21 | 6 | 10 | -8 | 59* | -16%
N#CC(C#N)=Cc1cc2ccccc2nc1N1CCOCC1 | 5 | 0 | -5 | 0 | 6 | x
COc1cc(/C=N/NC(=O)C2=NNC(=O)C2C)ccc1O (stereo unspecified) | 5 | -1 | 6 | 1 | 2 | x
COc1ccc(CCNC(=O)CC2C(=O)NCCN2CC(C)(C)C)cc1 (stereo unspecified) | 1 | 0 | 5 | 4 | 5 | x
Cc1ccc2nc(SCC(=O)N/N=C/c3ccco3)cc(C)c2c1 | -26 | -3 | 6 | 5 | 6 | x
